In the library only some 2.4% were active in any assay of this set; here they are far more common.
GSTO1 inh: GSTO1 inhibition, counter-screen for RBBP9 inhibitors; P78417; recombinant GSTO1, activity-based probe fluorescence polarization; inhibition, % at 5.96 µM; 300,000 tested, 1.1% active; AID 1974;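 active = inhibition above the campaign mean inhibition plus 3 SD, cut at about 35% in these data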;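 note: 0% = GSTO1-1 with DMSO and 100% = wells lacking GSTO1-1 enzyme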
TDP2 absorb: blocks human TDP2 phosphodiesterase activity; inhibition, % at 12.8 µM; recombinant TDP2, T5PNP hydrolysis, p-nitrophenol absorbance 415 nm; 370,000 tested, 0.34% active;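 active = inhibition above the mean of all tested compounds plus 3 SD, set per campaign, cut at about 25% in these data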;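 note: 0% = DMSO with enzyme and 100% = buffer with substrate but no TDP2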
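test system = human TDP2 enzyme | input = TDP2 enzyme at 120 nM final | medium = 50 mM Tris-HCl pH 7.5 with Mg2+, KCl, DTT, BSA | also added = T5PNP substrate, 5 mM | times = 2 h at 37 °C | technique = epi absorbance | benchmarks = high control without enzyme, low control DMSO plus TDP2 | replication = each compound tested once, singlicate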
PAD4 FP inh: blocks human protein arginine deiminase 4 | recombinant PAD4, RCA probe fluorescence polarization | inhibition, % at 6.36 µM | 330,000 tested, 0.41% active | AID 485272;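 active = percent inhibition above a cutoff equal to the mean of all tested compounds plus 3 SD, cut at about 15% in these data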;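 note: 0% = PAD4 with RCA probe and DMSO and 100% = probe without PAD4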
Target sequence (Q9UM07 whole entry, looked up): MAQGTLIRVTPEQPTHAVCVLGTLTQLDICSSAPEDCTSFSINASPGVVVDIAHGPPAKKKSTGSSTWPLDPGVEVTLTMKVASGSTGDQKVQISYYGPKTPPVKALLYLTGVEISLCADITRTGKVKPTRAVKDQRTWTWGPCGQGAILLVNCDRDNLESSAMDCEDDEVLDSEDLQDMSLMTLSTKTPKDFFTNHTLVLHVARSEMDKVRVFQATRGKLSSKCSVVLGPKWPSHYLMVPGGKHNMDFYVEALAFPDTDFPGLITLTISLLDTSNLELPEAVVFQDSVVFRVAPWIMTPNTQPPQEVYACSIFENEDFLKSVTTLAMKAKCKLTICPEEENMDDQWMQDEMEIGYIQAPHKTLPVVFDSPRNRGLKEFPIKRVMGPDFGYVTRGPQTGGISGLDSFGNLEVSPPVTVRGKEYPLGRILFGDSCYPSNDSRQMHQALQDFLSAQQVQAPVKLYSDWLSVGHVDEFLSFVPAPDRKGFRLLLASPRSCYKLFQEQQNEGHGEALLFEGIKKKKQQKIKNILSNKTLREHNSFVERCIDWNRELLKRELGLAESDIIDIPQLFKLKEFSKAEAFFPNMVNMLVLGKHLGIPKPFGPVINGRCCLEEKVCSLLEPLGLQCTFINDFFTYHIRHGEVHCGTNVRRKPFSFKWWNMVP
Apaf-1 inh: blocks human Apaf-1 apoptosome activity; reconstituted apoptosome caspase-3 activity, DEVD-Rh110 fluorescence; 330,000 tested, 0.71% active; O14727; AID 489030; inhibition, % at 20 µM; active = inhibition of at least 40% at 20 µM;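 note: plate controls were DMSO wells for no effect and DEVD-CHO caspase inhibitor wells for full effect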
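Medium: Hepes buffer, pH 7.5 / System: biochemical Apaf-1 apoptosome reconstitution / Measured by: Rh110 fluorescence, excitation 480 nm, emission 540 nm / Times: compound with Apaf-1, dATP, procaspase-3 30 min, then 50 min reaction, room temperature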
SIAE primary: blocks human sialic acid acetylesterase | SIAE FP-Rh probe binding, fluorescence polarization | Q9HAT2 | 370,000 tested, 0.69% active | inhibition, % at 9.66 µM;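 active = inhibition above a cutoff: mean of compounds within the control limits plus 3 SD of those, cut at about 17% in these data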;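 note: 0% = plate median of compound wells and 100% = probe without SIAE protein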
TCR CD3 inh: blocks the human TCR-CD3 interaction; 360,000 tested, 0.37% active; AID 651800; TAMRA-labeled TCR probe fluorescence, biochemical; inhibition, % at 9.4 µM; in the data active = inhibition above about 19%;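 note: recombinant mutant TCR 2C K166C tagged with TAMRA read by polarization; 0% = receptor in buffer alone and 100% = receptor with positive control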
Apaf-1 inh conf2: Apaf-1 inhibition, single-dose confirmed. inhibition, % at 20 µM. reconstituted apoptosome, caspase-3 DEVD-Rh110 fluorescence. shares compounds with Apaf-1 inh. 1,800 tested, 25% active;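 active = mean inhibition of at least 40% at 20 µM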;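 note: plate controls were DMSO wells for no effect and DEVD-CHO caspase inhibitor control wells for full effect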
Rh110 quench: Rh110 signal interference in Apaf-1 inhibitor counter-screen | Rh110 fluorescence interference, quenched caspase reaction | 1,800 tested, under 10 active | shares compounds with Apaf-1 inh | activation (fluorescence interference), % at 20 µM | AID 504615;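 active = signal rise of 40% or more at 20 µM, treated as a fluorescence artifact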
Apaf1 inh interf: shows fluorescence interference in the Apaf-1 inhibitor assay format. fluorescence interference counterscreen, Apaf-1 assay format. shares compounds with Apaf-1 inh. 460 tested, under 10 active. IC50, µM; call rule not given here
The depositor's hits bear a star.

For CCCc1nnc(NC(=O)c2cc3ccccc3o2)s1 the results were GSTO1 inh -8.3, TDP2 absorb -5.0, PAD4 FP inh 0.3, Apaf-1 inh 5.9, SIAE primary -8.3 and TCR CD3 inh -6.4.
NC[C@@H]1O[C@H](C23CC4CC(CC(C4)C2)C3)Cc2c1ccc(O)c2O was read as GSTO1 inh 2.3, TDP2 absorb -6.6, PAD4 FP inh -6.1, Apaf-1 inh 42.4*, SIAE primary -2.7, TCR CD3 inh -1.5, Apaf-1 inh conf2 3.1 and Rh110 quench 6.5.
Screening CSc1ccccc1NC(=O)COc1ccc2c(c1)OCO2 returned TDP2 absorb -2.3, PAD4 FP inh 4.5, Apaf-1 inh 45.3*, SIAE primary 10.2, TCR CD3 inh -4.5, Apaf-1 inh conf2 38.5 and Rh110 quench 7.7.
`COc1ccc2c(-c3ccc(OCCN4CCCCC4)cc3)c(-c3ccccc3OC)sc2c1` gave PAD4 FP inh -2.2, Apaf-1 inh 60.0*, Apaf-1 inh conf2 9.1 and Rh110 quench 11.1.
O=C(Nc1ncc([N+](=O)[O-])s1)c1ccccc1Br was read as GSTO1 inh -20.4, TDP2 absorb -5.2, PAD4 FP inh -6.1, Apaf-1 inh -16.9, SIAE primary 2.9 and TCR CD3 inh 8.7.
Screening C#CCOCCOCCOCCNc1nc(N2CCN(C(=O)[C@H](CCCCN)n3cc([C@@H](N)C(C)CC)nn3)CC2)nc(N2CCN(C(=O)[C@H](Cc3cc4ccccc4[nH]3)n3cc([C@@H](N)C(C)CC)nn3)CC2)n1 (stereo partly drawn) returned PAD4 FP inh -2.6, Apaf-1 inh 53.3*, Apaf-1 inh conf2 3.6 and Rh110 quench -7.2.
COc1ccc(/C=N/Nc2cc(C)nc3ccc(OC)cc23)c(OC)c1 was read as GSTO1 inh -3.5, TDP2 absorb -2.8, PAD4 FP inh -3.2, Apaf-1 inh 42.7*, SIAE primary 9.6, TCR CD3 inh -5.2, Apaf-1 inh conf2 -0.1 and Rh110 quench 7.4.
CCSc1nnc(NC(=O)CN2C(=O)C3CC=CCC3C2=O)s1 (stereo not drawn) was read as GSTO1 inh 4.0, TDP2 absorb 7.2, PAD4 FP inh -1.6, Apaf-1 inh -1.7, SIAE primary -7.6 and TCR CD3 inh -4.2.
`CCC1(c2ccccc2)NC(=O)N(CC(=O)Nc2cc(Cl)ccc2N2CCN(C)CC2)C1=O` (stereo not drawn) gave TDP2 absorb -1.1, PAD4 FP inh -1.2, Apaf-1 inh 58.2*, SIAE primary -0.1, TCR CD3 inh -4.7, Apaf-1 inh conf2 36.5 and Rh110 quench 3.9.
COc1ccc(C2(c3ccc(OC)cc3)NC(=O)N(CC(=O)Nc3ccc(N4CCOCC4)cc3)C2=O)cc1 was read as GSTO1 inh 3.9, TDP2 absorb 9.3, PAD4 FP inh -0.6, Apaf-1 inh 40.9*, SIAE primary 10.1, TCR CD3 inh -1.5, Apaf-1 inh conf2 28.2 and Rh110 quench 1.7.
For Cc1cc2ncc(-c3ccc(Cl)cc3)cn2n1 the results were GSTO1 inh -3.9, TDP2 absorb 2.3, PAD4 FP inh -1.7, Apaf-1 inh -19.5, SIAE primary -5.2 and TCR CD3 inh 5.1.
Screening CCC(C)(C)c1ccc(OCCCC[n+]2ccc(C)cc2)c(C(C)(C)CC)c1 returned GSTO1 inh 3.2, TDP2 absorb 0.5, PAD4 FP inh -0.1, Apaf-1 inh 48.4*, SIAE primary 3.1, TCR CD3 inh -6.4, Apaf-1 inh conf2 29.4 and Rh110 quench 20.5.
`O=C(NNC(=O)c1cccs1)c1ccco1` gave GSTO1 inh 5.5, TDP2 absorb -2.3, PAD4 FP inh -2.3, Apaf-1 inh -2.5, SIAE primary -0.2 and TCR CD3 inh -4.0.
Screening Cc1ccc(S(=O)(=O)NCCCNS(=O)(=O)c2ccc(C)cc2)cc1 returned TDP2 absorb -4.3, PAD4 FP inh -2.0, Apaf-1 inh 6.9, SIAE primary -5.4 and TCR CD3 inh 8.2.
CCOC(=O)c1ccc(N/C=C\C(=O)c2cccc(OC)c2)cc1 was read as GSTO1 inh -2.8, TDP2 absorb 0.5, PAD4 FP inh 0.5, Apaf-1 inh -12.9, SIAE primary 11.2 and TCR CD3 inh 7.9.

Screening results from PubChem BioAssay.
